Test results from ChEMBL document CHEMBL1157128, “Silica-supported fluoroboric acid (HBF(4)-SiO(2)) catalyzed highly productive synthesis of thiomorpholides as activators of l-asparaginase as well as the antioxidant agent” (Bioorg Med Chem, 2010).
The source made the active and inactive calls. No cut-off for these calls is given here.

Legend:
[1] = test system: Radical scavenging activity; assay: Antioxidant activity assessed as DPPH free radical scavenging activity at 1 mM/ml after 30 mins; assay type: functional
In short: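 DPPH scavenging assay. 1 mM compound stock was mixed with DPPH in methanol (0.5 mL, 0.3 mM) in a 3 mL total mixture and left at room temperature for 30 min. Absorbance was read at 520 nm. Percent activity was calculated as [1 − OD test/OD control] × 100. BHA served as standard.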

[2] = test system: L-asparaginase (Erwinia carotovora); assay: Binding affinity to Erwinia carotovora L-asparaginase by spectrophotometry; settings: Pectobacterium carotovorum
[3] = test system: L-asparaginase (Erwinia carotovora); assay: Ratio of Vmax to Km for Erwinia carotovora L-asparaginase by Lineweaver-Burke plot; settings: Pectobacterium carotovorum

Compound | Activity [1] [%] | Activity [2] | KA [2] [µM] | Vmax/Km [3]
S=C(Cc1ccco1)N1CCOCC1 | 0 |  |  | 
COc1ccc(CC(=S)N2CCOCC2)cc1 | 24.3 | Active | 0.0851 | 6.25
Nc1ccccc1CC(=S)N1CCOCC1 | 0 |  |  | 
COc1ccc(CC(=S)N2CCOCC2)cc1OC | 32.6 | Active | 0.985 | 13.3
Oc1ccccc1CC(=S)N1CCOCC1 | 36.1 |  | 0.625 | 4.04
S=C(CCCc1ccccc1)N1CCOCC1 | 0 |  |  | 
Cc1ccc(CC(=S)N2CCOCC2)cc1 | 21.6 |  |  | 
S=C(Cc1ccc(OCc2ccccc2)cc1)N1CCOCC1 | 25.9 |  |  | 
S=C(Cc1ccccc1)N1CCOCC1 | 24.3 |  |  | 
O=[N+]([O-])c1ccc(CC(=S)N2CCOCC2)cc1 | 0 |  |  | 
S=C(Cc1ccc2ccccc2c1)N1CCOCC1 | 0 |  |  | 
COc1ccc(O)c(C(C)(C)C)c1.COc1ccc(O)cc1C(C)(C)C | 72.3 |  |  | 
S=C(Cc1ccc(Br)cc1)N1CCOCC1 | 0 |  |  | 
